# From ChEMBL document CHEMBL1131482 (J Med Chem, 1998)
# Key:
# Mus musculus [1] = assay: Licking latency was measured after 30 min treatment (at dose=5 mg/kg) by using mouse hot plate test; format: functional
# In short: (§1)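 Male Swiss-Webster mice (22-28 g), 23 ± 1 °C, 12-h light/dark cycle, food and water ad libitum. Hot plate at 52.5 ± 0.1 °C with licking latency as read-out and 45 s cutoff. Mice with pre-drug latency below 12 or over 18 s were rejected. Compounds given sc, 5-12 mice per test. Significance was assessed by Dunnett's two-tailed test, P < 0.05.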
# Mus musculus [2] = assay: Licking latency was measured before treatment (at dose=20 mg/kg) by using mouse hot plate test; format: functional; in short: as §1
# TE-671 [3] = assay: Cholinergic interactions was measured with FLIPR device on TE671 cells and given as Intrinsic activity; format: functional, Homo sapiens
# In short: (§2)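 Cells were plated on poly(ethylenimine)-coated plates and used about 72 h later. Loading was Fluo-3 AM for 1 h at 37 °C, followed by washes in Hepes-salts buffer, pH 7.4. FLIPR recorded Ca2+ fluorescence over 5 min after agonist addition. Responses were normalized to 100 µM nicotine (100%) and unloaded cells (0%), and EC50 and intrinsic activity were derived from concentration-response curves.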
# Mus musculus [4] = assay: Licking latency was measured after 15 min treatment (at dose=10 mg/kg) by using mouse hot plate test; format: functional; in short: as §1
# Mus musculus [5] = assay: Minimal dose able to induce a statistically significant increase of the pain threshold, done on mouse; sc; format: functional
# In short: (§3)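 Mouse hot plate test (52.5 ± 0.1 °C, 45 s cutoff) after sc dosing, in male Swiss-Webster mice. The value is the lowest dose giving a statistically significant rise in pain threshold. Dunnett's two-tailed test compared treated mice at maximum reaction time with pretest time, P < 0.05.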
# Mus musculus [6] = assay: Licking latency was measured before treatment (at dose=10 mg/kg) by using mouse hot plate test; format: functional; in short: as §1
# Mus musculus [7] = assay: Licking latency was measured after 30 min treatment (at dose=1 mg/kg) by using mouse hot plate test; format: functional; in short: as §1
# Mus musculus [8] = species: Mus musculus; assay: Analgesic efficacy is expressed as percentage of that morphine, done on mouse.; format: functional
# Mus musculus [9] = assay: Licking latency was measured after 15 min treatment (at dose=5 mg/kg) by using mouse hot plate test; format: functional; in short: as §1
# Mus musculus [10] = assay: Licking latency was measured after 30 min treatment (at dose=10 mg/kg) by using mouse hot plate test; format: functional; in short: as §1
# Mus musculus [11] = assay: Licking latency was measured before treatment (at dose=1 mg/kg) by using mouse hot plate test; format: functional; in short: as §1
# Mus musculus [12] = assay: Licking latency was measured after 45 min treatment (at dose=1 mg/kg) by using mouse hot plate test; format: functional; in short: as §1
# Mus musculus [13] = assay: Licking latency was measured after 15 min treatment (at dose=1 mg/kg) by using mouse hot plate test; format: functional; in short: as §1
# Mus musculus [14] = assay: Licking latency was measured before treatment (at dose=5 mg/kg) by using mouse hot plate test; format: functional
# In short: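 Male Swiss-Webster mice (22-28 g), 23 ± 1 °C, 12-h light/dark cycle. Hot plate at 52.5 ± 0.1 °C. Mice with pre-drug licking latency below 12 s or over 18 s were rejected. Cutoff 45 s. Compound given sc; latency read before dosing and at 15, 30 and 45 min. 5-12 mice per test.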
# Mus musculus [15] = assay: Licking latency was measured after 30 min treatment (at dose=20 mg/kg) by using mouse hot plate test; format: functional; in short: as §1
# IMR-32 [16] = assay: Cholinergic interactions was measured with FLIPR device on cells of IMR-32 human neuroblastoma clonal line and given as Intrinsic activity; format: functional; in short: as §2
# Mus musculus [17] = assay: Licking latency was measured after 45 min treatment (at dose=20 mg/kg) by using mouse hot plate test; format: functional; in short: as §1
# [18] = biological target: Neuronal acetylcholine receptor; alpha4/beta2 (Rattus norvegicus, UniProt P09483+P12390); assay: Cholinergic interactions was measured as displaced [3H][…] from Nicotinic acetylcholine receptor alpha4-beta2 in rat brain membranes; format: cell membranes
# Chain of Neuronal acetylcholine receptor; alpha4/beta2 (P09483 whole entry): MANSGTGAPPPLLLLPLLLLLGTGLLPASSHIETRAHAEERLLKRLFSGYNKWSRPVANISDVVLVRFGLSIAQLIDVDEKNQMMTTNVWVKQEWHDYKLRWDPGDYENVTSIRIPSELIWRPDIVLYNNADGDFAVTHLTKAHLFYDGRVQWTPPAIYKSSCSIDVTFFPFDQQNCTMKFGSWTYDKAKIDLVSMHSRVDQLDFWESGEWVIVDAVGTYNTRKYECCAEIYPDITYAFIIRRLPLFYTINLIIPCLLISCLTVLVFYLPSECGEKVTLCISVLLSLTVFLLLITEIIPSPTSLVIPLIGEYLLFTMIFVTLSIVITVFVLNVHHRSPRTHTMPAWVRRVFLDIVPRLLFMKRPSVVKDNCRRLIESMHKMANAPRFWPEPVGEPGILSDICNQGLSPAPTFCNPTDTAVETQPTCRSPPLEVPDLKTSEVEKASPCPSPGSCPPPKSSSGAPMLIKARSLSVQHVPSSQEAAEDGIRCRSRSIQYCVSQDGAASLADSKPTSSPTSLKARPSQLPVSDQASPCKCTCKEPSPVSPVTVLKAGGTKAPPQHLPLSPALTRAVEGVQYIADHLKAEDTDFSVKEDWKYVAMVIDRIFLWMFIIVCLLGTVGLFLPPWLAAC
# Chain of Neuronal acetylcholine receptor; alpha4/beta2 (P12390 whole entry): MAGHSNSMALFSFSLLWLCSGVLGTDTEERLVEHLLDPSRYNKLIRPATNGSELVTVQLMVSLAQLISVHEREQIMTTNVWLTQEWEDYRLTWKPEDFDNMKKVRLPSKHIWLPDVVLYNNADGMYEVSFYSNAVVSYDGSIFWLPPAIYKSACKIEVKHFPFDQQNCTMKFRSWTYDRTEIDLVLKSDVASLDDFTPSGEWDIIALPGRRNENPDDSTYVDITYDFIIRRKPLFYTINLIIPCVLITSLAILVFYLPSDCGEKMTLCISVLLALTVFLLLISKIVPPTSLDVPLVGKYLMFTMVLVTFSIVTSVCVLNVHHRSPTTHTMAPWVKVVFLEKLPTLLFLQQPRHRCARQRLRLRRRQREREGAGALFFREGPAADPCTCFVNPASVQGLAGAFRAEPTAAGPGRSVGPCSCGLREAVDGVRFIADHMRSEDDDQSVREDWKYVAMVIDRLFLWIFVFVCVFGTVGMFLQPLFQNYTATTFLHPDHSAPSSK
# In short: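 Rat cerebral cortical membranes were washed and resuspended in Tris-HCl 50 mM buffer, pH 7.4, then spun at 45000g. Samples held 150-200 µg protein and 0.7 nM [3H]-(-)-cytisine with varying modulator concentrations. Incubation was 75 min at 4 °C in triplicate. Nonspecific binding was defined with 10 µM (-)-nicotine.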
# K177 cell line [19] = assay: Cholinergic interactions was measured with FLIPR device on […] cells and given as Intrinsic activity; format: functional, Homo sapiens; in short: as §2
# Mus musculus [20] = species: Mus musculus; assay: Analgesic efficacy is expressed as percentage of that epibatidine, done on mouse.; format: functional
# TE-671 [21] = assay: Cholinergic interactions was measured with FLIPR device on TE671 cells and given as Effective dose; format: functional, cell-based; conditions: Homo sapiens; in short: as §2
# Mus musculus [22] = assay: Maximal nontoxic dose of the compound, done on mouse; sc; format: functional
# In short: (§4)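 Male Swiss-Webster mice dosed sc. The value is the highest dose causing no visible behavioural change (tremors, convulsions, hypomotility etc.), so that treated mice could not be told apart from untreated ones. Behaviour was scored by the Irwin method in groups of at least 10 animals.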
# K177 cell line [23] = assay: Cholinergic interactions was measured with FLIPR device on […] cells and given as EC50.; format: functional, cell-based; conditions: Homo sapiens; in short: as §2
# IMR-32 [24] = assay: Cholinergic interactions was measured with FLIPR device on IMR-32 cells of human neuroblastoma clonal line, given as effective dose; format: functional, cell-based; in short: as §2
# Mus musculus [25] = assay: Licking latency was measured after 45 min treatment (at dose=5 mg/kg) by using mouse hot plate test; format: functional; in short: as §1
# Mus musculus [26] = assay: Licking latency was measured after 15 min treatment (at dose=25 mg/kg) by using mouse hot plate test; format: functional; in short: as §1
# Mus musculus [27] = assay: Licking latency was measured after 45 min treatment (at dose=25 mg/kg) by using mouse hot plate test; format: functional; in short: as §1
# Mus musculus [28] = assay: Licking latency was measured after 30 min treatment (at dose=15 mg/kg) by using mouse hot plate test; format: functional; in short: as §1
# Mus musculus [29] = assay: Licking latency was measured before treatment (at dose=25 mg/kg) by using mouse hot plate test; format: functional; in short: as §1
# Mus musculus [30] = assay: Licking latency was measured after 15 min treatment (at dose=15 mg/kg) by using mouse hot plate test; format: functional; in short: as §1
# Mus musculus [31] = assay: Licking latency was measured after 30 min treatment (at dose=25 mg/kg) by using mouse hot plate test; format: functional; in short: as §1
# Mus musculus [32] = assay: MAD: minimal dose able to induce a statistically significant increase of the pain threshold, done on mouse; sc; format: functional; in short: as §3
# Mus musculus [33] = assay: Licking latency was measured after 45 min treatment (at dose=15 mg/kg) by using mouse hot plate test; format: functional; in short: as §1
# Mus musculus [34] = assay: Licking latency was measured before treatment (at dose=15 mg/kg) by using mouse hot plate test; format: functional; in short: as §1
# Mus musculus [35] = assay: MNTD:Maximal nontoxic dose of the compound, done on mouse; sc; format: functional; in short: as §4
compound,measurement,setting,value
Clc1ccc(N2CC3CCC(C2)N3)nn1,Licking latency,Mus musculus [1],28.5 s
same,Licking latency,Mus musculus [2],14.3 s
same,Intrinsic activity,TE-671 [3],9.6%
same,Licking latency,Mus musculus [4],32.3 s
same,MAD,Mus musculus [5],1 mg/kg
same,Licking latency,Mus musculus [6],14.2 s
same,Licking latency,Mus musculus [7],25.6 s
same,Efficacy,Mus musculus [8],136%
same,Licking latency,Mus musculus [9],27.8 s
same,Licking latency,Mus musculus [10],38.3 s
same,Licking latency,Mus musculus [11],13.5 s
same,Licking latency,Mus musculus [12],21.5 s
same,Licking latency,Mus musculus [13],21.5 s
same,Licking latency,Mus musculus [14],13.7 s
same,Licking latency,Mus musculus [15],39.8 s
same,Intrinsic activity,IMR-32 [16],122.6%
same,Licking latency,Mus musculus [17],33.8 s
same,Ki,[18],4.1 µM
same,Intrinsic activity,K177 cell line [19],164%
same,Efficacy,Mus musculus [20],167%
same,EC50,TE-671 [21],> 1000 µM
same,MNTD,Mus musculus [22],30 mg/kg
same,EC50,K177 cell line [23],24 µM
same,EC50,IMR-32 [24],12.2 µM
same,Licking latency,Mus musculus [25],26.5 s
Clc1cccc(N2CC3CCC(C2)N3)n1,Licking latency,Mus musculus [26],31.9 s
same,Analgesic efficacy compared to morphine,Mus musculus [8],116%
same,Licking latency,Mus musculus [27],34.2 s
same,Licking latency,Mus musculus [28],22.1 s
same,Licking latency,Mus musculus [29],14.6 s
same,Licking latency,Mus musculus [30],23.6 s
same,Licking latency,Mus musculus [31],37 s
same,MAD,Mus musculus [32],15 mg/kg
same,Analgesic efficacy compared to epibatidine,Mus musculus [20],142%
same,Licking latency,Mus musculus [33],22 s
same,Licking latency,Mus musculus [34],13.5 s
same,MNTD,Mus musculus [35],30 mg/kg
